Laboratory results: ChEMBL document CHEMBL4311965, “Antimicrobial activity of amphipathic α,α-disubstituted β-amino amide derivatives against ESBL - CARBA producing multi-resistant bacteria; effect of halogenation, lipophilicity and cationic character” (Eur J Med Chem, 2019)
Values after ≈ are worked out from the molar mass of the structure shown.

How the values were obtained:
Pseudomonas aeruginosa [1] = assay: Antibacterial activity against multidrug-resistant Pseudomonas aeruginosa K34-73 producing Verona integron encoded metallo beta-lactamse-4 cultured in MHB medium assessed as reduction in bacterial growth incubated for 24 hrs by microdilution susceptibility test; assay type: functional; conditions: K34-73, 24 h
Method in brief: (§1)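 Broth microdilution per CLSI M07-A9 (modified). Working solutions made from concentrated DMSO stocks kept at r.t., diluted in double-distilled water, final DMSO <1%. Inoculum 1–1.2 x 10⁶ cells/mL in Mueller-Hinton broth, mixed 1:1 with compound. 37 °C, 24 h, four parallels. Read as OD₆₀₀. Where precipitation left residual OD, the point of major OD decrease was taken as the inhibitory concentration.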

Acinetobacter baumannii [2] = assay: Antibacterial activity against multidrug-resistant Acinetobacter baumannii K47-42 producing oxcillinase-23 cultured in MHB medium assessed as reduction in bacterial growth incubated for 24 hrs by microdilution susceptibility test; assay type: functional; conditions: K47-42, 24 h; method in brief: as §1
Pseudomonas aeruginosa [3] = assay: Antibacterial activity against multidrug-resistant Pseudomonas aeruginosa 50692172 producing New Delhi metallo-beta-lactamase-1 cultured in MHB medium assessed as reduction in bacterial growth incubated for 24 hrs by microdilution susceptibility test; assay type: functional; conditions: Pseudomonas aeruginosa, 50692172, 24 h; method in brief: as §1
Staphylococcus aureus [4] = assay: Antibacterial activity against multidrug-resistant Staphylococcus aureus WIS cultured in MHB medium assessed as reduction in bacterial growth incubated for 24 hrs by microdilution susceptibility test; assay type: functional; method in brief: as §1
[5] = Selectivity index, ratio of EC50 for hemolytic activity against human RBC to MIC for antibacterial activity against Staphylococcus aureus ATCC 9144; assay type: toxicity; conditions: human red blood cells (RBC)
Method in brief: (§2)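 Selectivity index is the RBC haemolysis EC50 divided by the MIC against the E. coli or S. aureus reference strain.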

[6] = Selectivity index, ratio of EC50 for hemolytic activity against human RBC to MIC for antibacterial activity against Escherichia coli ATCC 25922; assay type: toxicity; conditions: human red blood cells (RBC); method in brief: as §2
Klebsiella pneumoniae [7] = assay: Antibacterial activity against multidrug-resistant Klebsiella pneumoniae 50625602 producing oxcillinase-245 cultured in MHB medium assessed as reduction in bacterial growth incubated for 24 hrs by microdilution susceptibility test; assay type: functional; conditions: Klebsiella pneumoniae, 50625602, 24 h; method in brief: as §1
Escherichia coli [8] = assay: Antibacterial activity against multidrug-resistant Escherichia coli 50579417 producing oxcillinase-48 cultured in MHB medium assessed as reduction in bacterial growth incubated for 24 hrs by microdilution susceptibility test; assay type: functional; conditions: Escherichia coli, 50579417, 24 h; method in brief: as §1
Staphylococcus aureus [9] = assay: Antibacterial activity against multidrug-resistant Staphylococcus aureus IHT 99040 cultured in MHB medium assessed as reduction in bacterial growth incubated for 24 hrs by microdilution susceptibility test; assay type: functional; conditions: IHT 99040, 24 h; method in brief: as §1
Acinetobacter baumannii [10] = assay: Antibacterial activity against multidrug-resistant Acinetobacter baumannii K55-13 producing oxcillinase-24 cultured in MHB medium assessed as reduction in bacterial growth incubated for 24 hrs by microdilution susceptibility test; assay type: functional; conditions: K55-13, 24 h; method in brief: as §1
Acinetobacter baumannii [11] = assay: Antibacterial activity against multidrug-resistant Acinetobacter baumannii K44-35 producing oxcillinase-23 cultured in MHB medium assessed as reduction in bacterial growth incubated for 24 hrs by microdilution susceptibility test; assay type: functional; conditions: K44-35, 24 h; method in brief: as §1
Klebsiella pneumoniae [12] = assay: Antibacterial activity against multidrug-resistant Klebsiella pneumoniae K66-45 producing New Delhi metallo-beta-lactamase-1 cultured in MHB medium assessed as reduction in bacterial growth incubated for 24 hrs by microdilution susceptibility test; assay type: functional; conditions: K66-45, 24 h; method in brief: as §1
Acinetobacter baumannii [13] = assay: Antibacterial activity against multidrug-resistant Acinetobacter baumannii K12-21 producing oxcillinase-58 cultured in MHB medium assessed as reduction in bacterial growth incubated for 24 hrs by microdilution susceptibility test; assay type: functional; conditions: K12-21, 24 h; method in brief: as §1
Pseudomonas aeruginosa [14] = assay: Antibacterial activity against Pseudomonas aeruginosa PA01 DSM 19880 (ATCC 15692) cultured in MHB medium assessed as no bacterial growth incubated at 37 degC for 24 hrs by microdilution susceptibility test; assay type: functional; conditions: PAO1 DSM 19880 (ATCC 15692)
Method in brief: (§3)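 Broth microdilution per CLSI M07-A9 with modifications. Inoculum about 2.5–3 x 10⁴ cells/mL in Mueller-Hinton broth, mixed 1:1 with test derivative. DMSO stocks diluted in double-distilled water, final DMSO <1%. Incubation 24 h at 37 °C (20 °C for C. glutamicum). Growth and sterility controls included; oxytetracycline reference.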

Escherichia coli [15] = assay: Antibacterial activity against multidrug-resistant Escherichia coli 50739822 producing New Delhi metallo-beta-lactamase-1 cultured in MHB medium assessed as reduction in bacterial growth incubated for 24 hrs by microdilution susceptibility test; assay type: functional; conditions: Escherichia coli, 50739822, 24 h; method in brief: as §1
[16] = system: Corynebacterium glutamicum; assay: Antibacterial activity against Corynebacterium glutamicum ATCC 13032 cultured in MHB medium assessed as no bacterial growth incubated at 20 degC for 24 hrs by microdilution susceptibility test; assay type: functional; conditions: ATCC 13032, 24 h; method in brief: as §3
Pseudomonas aeruginosa [17] = assay: Antibacterial activity against multidrug-resistant Pseudomonas aeruginosa K44-24 producing imipenem-type carbapenemase-14 cultured in MHB medium assessed as reduction in bacterial growth incubated for 24 hrs by microdilution susceptibility test; assay type: functional; conditions: K44-24, 24 h; method in brief: as §1
Escherichia coli [18] = assay: Antibacterial activity against multidrug-resistant Escherichia coli 50857972 producing imipenem-type carbapenemase-26 cultured in MHB medium assessed as reduction in bacterial growth incubated for 24 hrs by microdilution susceptibility test; assay type: functional; conditions: Escherichia coli, 50857972, 24 h; method in brief: as §1
Klebsiella pneumoniae [19] = assay: Antibacterial activity against multidrug-resistant Klebsiella pneumoniae K47-25 producing carbapenemase-2 cultured in MHB medium assessed as reduction in bacterial growth incubated for 24 hrs by microdilution susceptibility test; assay type: functional; conditions: K47-25, 24 h; method in brief: as §1
Klebsiella pneumoniae [20] = assay: Antibacterial activity against multidrug-resistant Klebsiella pneumoniae 50531633 producing New Delhi metallo-beta-lactamase-1 and oxcillinase-181 cultured in MHB medium assessed as reduction in bacterial growth incubated for 24 hrs by microdilution susceptibility test; assay type: functional; conditions: Klebsiella pneumoniae, 50531633, 24 h; method in brief: as §1
Erythrocyte = assay: Hemolytic activity against human RBC incubated for 1 hr; assay type: cell-based
Method in brief: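 Heparinized human blood washed three times in warm PBS and set to 10% hct. Erythrocytes at 1% v/v final, with compound in PBS (DMSO <1%), shaken 1 h at 37 °C and then centrifuged. Supernatant absorbance read at 405 and 545 nm after PBS background subtraction. Haemolysis taken relative to 1% Triton X-100. Three independent replicates, EC50 averaged.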

Enterococcus faecium = assay: Antibacterial activity against multidrug-resistant Enterococcus faecium 50673722 cultured in BHIB medium assessed as reduction in bacterial growth incubated for 24 hrs by microdilution susceptibility test; assay type: functional; conditions: Enterococcus faecium, 50673722, 24 h
Method in brief: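 Enterococci grown in Brain Heart Infusion broth, otherwise broth microdilution per CLSI M07-A9 (modified). Concentrated DMSO stocks kept at r.t. and diluted in double-distilled water, final DMSO <1%. Inoculum 1–1.2 x 10⁶ cells/mL mixed 1:1 with compound. 37 °C, 24 h, four parallels. OD₆₀₀ read-out, lowest concentration with no growth.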

Escherichia coli [21] = assay: Antibacterial activity against multidrug-resistant Escherichia coli 50639799 producing Verona integron encoded metallo beta-lactamse-29 cultured in MHB medium assessed as reduction in bacterial growth incubated for 24 hrs by microdilution susceptibility test; assay type: functional; conditions: Escherichia coli, 50639799, 24 h; method in brief: as §1

SMILES	MIC (Pseudomonas aeruginosa [1])	MIC (Acinetobacter baumannii [2])	MIC (Pseudomonas aeruginosa [3])	MIC (Staphylococcus aureus [4])	selectivity ratio [5]	selectivity ratio [6]	MIC (Klebsiella pneumoniae [7])	MIC (Escherichia coli [8])	MIC (Staphylococcus aureus [9])	MIC (Acinetobacter baumannii [10])	MIC (Acinetobacter baumannii [11])	MIC (Klebsiella pneumoniae [12])	MIC (Acinetobacter baumannii [13])	MIC (Pseudomonas aeruginosa [14])	MIC (Escherichia coli [15])	MIC [16]	MIC (Pseudomonas aeruginosa [17])	MIC (Escherichia coli [18])	MIC (Klebsiella pneumoniae [19])	MIC (Klebsiella pneumoniae [20])	other results
NCCNCC(CN)(Cc1cc(C(F)(F)F)cc(C(F)(F)F)c1)Cc1cc(C(F)(F)F)cc(C(F)(F)F)c1	32 µg/mL (≈ 56.2 µM)	8 µg/mL (≈ 14 µM)	16 µg/mL (≈ 28.1 µM)	8 µg/mL (≈ 14 µM)	6	6	8 µg/mL (≈ 14 µM)	8 µg/mL (≈ 14 µM)	8 µg/mL (≈ 14 µM)	8 µg/mL (≈ 14 µM)	8 µg/mL (≈ 14 µM)	8 µg/mL (≈ 14 µM)	8 µg/mL (≈ 14 µM)	4 µg/mL (≈ 7.02 µM)	8 µg/mL (≈ 14 µM)	1 µg/mL (≈ 1.76 µM)	32 µg/mL (≈ 56.2 µM)	8 µg/mL (≈ 14 µM)	16 µg/mL (≈ 28.1 µM)	8 µg/mL (≈ 14 µM)	EC50 (Erythrocyte): 23 µg/mL (≈ 40.4 µM); MIC (Enterococcus faecium): 4 µg/mL (≈ 7.02 µM); MIC (Escherichia coli [21]): 8 µg/mL (≈ 14 µM)
N=C(N)NCCNC(=O)C(CNC(=N)N)(Cc1cc(C(F)(F)F)cc(C(F)(F)F)c1)Cc1cc(C(F)(F)F)cc(C(F)(F)F)c1	16 µg/mL (≈ 24 µM)	> 32 µg/mL	32 µg/mL (≈ 47.9 µM)	8 µg/mL (≈ 12 µM)	101	50	> 32 µg/mL	32 µg/mL (≈ 47.9 µM)	8 µg/mL (≈ 12 µM)	> 32 µg/mL	> 32 µg/mL	> 32 µg/mL	> 32 µg/mL	4 µg/mL (≈ 5.99 µM)	32 µg/mL (≈ 47.9 µM)	0.5 µg/mL (≈ 0.749 µM)	32 µg/mL (≈ 47.9 µM)	32 µg/mL (≈ 47.9 µM)	> 32 µg/mL	> 32 µg/mL	EC50 (Erythrocyte): 201 µg/mL (≈ 301 µM); MIC (Enterococcus faecium): 8 µg/mL (≈ 12 µM); MIC (Escherichia coli [21]): 16 µg/mL (≈ 24 µM)
NCCNC(=O)C(CN)(Cc1cc(C(F)(F)F)cc(C(F)(F)F)c1)Cc1cc(C(F)(F)F)cc(C(F)(F)F)c1	32 µg/mL (≈ 54.8 µM)	16 µg/mL (≈ 27.4 µM)	32 µg/mL (≈ 54.8 µM)	16 µg/mL (≈ 27.4 µM)	12	12	16 µg/mL (≈ 27.4 µM)	16 µg/mL (≈ 27.4 µM)	8 µg/mL (≈ 13.7 µM)	16 µg/mL (≈ 27.4 µM)	16 µg/mL (≈ 27.4 µM)	32 µg/mL (≈ 54.8 µM)	8 µg/mL (≈ 13.7 µM)	4 µg/mL (≈ 6.86 µM)	16 µg/mL (≈ 27.4 µM)	1 µg/mL (≈ 1.71 µM)	> 32 µg/mL	8 µg/mL (≈ 13.7 µM)	32 µg/mL (≈ 54.8 µM)	16 µg/mL (≈ 27.4 µM)	EC50 (Erythrocyte): 48 µg/mL (≈ 82.3 µM); MIC (Enterococcus faecium): 8 µg/mL (≈ 13.7 µM); MIC (Escherichia coli [21]): 16 µg/mL (≈ 27.4 µM)
NCCNC(=O)C(CN)(Cc1ccc(F)c2ccccc12)Cc1ccc(F)c2ccccc12	32 µg/mL (≈ 71.5 µM)	16 µg/mL (≈ 35.8 µM)	> 32 µg/mL	16 µg/mL (≈ 35.8 µM)	19	19	8 µg/mL (≈ 17.9 µM)	8 µg/mL (≈ 17.9 µM)	16 µg/mL (≈ 35.8 µM)	32 µg/mL (≈ 71.5 µM)	> 32 µg/mL	8 µg/mL (≈ 17.9 µM)	32 µg/mL (≈ 71.5 µM)	8 µg/mL (≈ 17.9 µM)	16 µg/mL (≈ 35.8 µM)	2 µg/mL (≈ 4.47 µM)	32 µg/mL (≈ 71.5 µM)	8 µg/mL (≈ 17.9 µM)	32 µg/mL (≈ 71.5 µM)	8 µg/mL (≈ 17.9 µM)	EC50 (Erythrocyte): 74 µg/mL (≈ 165 µM); MIC (Enterococcus faecium): 16 µg/mL (≈ 35.8 µM); MIC (Escherichia coli [21]): 16 µg/mL (≈ 35.8 µM)
NCCNCC(CN)(Cc1cc(Br)cc(Br)c1)Cc1cc(Br)cc(Br)c1	16 µg/mL (≈ 26.1 µM)	16 µg/mL (≈ 26.1 µM)	32 µg/mL (≈ 52.2 µM)	8 µg/mL (≈ 13 µM)	12	6	16 µg/mL (≈ 26.1 µM)	16 µg/mL (≈ 26.1 µM)	8 µg/mL (≈ 13 µM)	8 µg/mL (≈ 13 µM)	8 µg/mL (≈ 13 µM)	8 µg/mL (≈ 13 µM)	16 µg/mL (≈ 26.1 µM)	4 µg/mL (≈ 6.52 µM)	8 µg/mL (≈ 13 µM)	1 µg/mL (≈ 1.63 µM)	16 µg/mL (≈ 26.1 µM)	8 µg/mL (≈ 13 µM)	8 µg/mL (≈ 13 µM)	8 µg/mL (≈ 13 µM)	EC50 (Erythrocyte): 24 µg/mL (≈ 39.1 µM); MIC (Enterococcus faecium): 4 µg/mL (≈ 6.52 µM); MIC (Escherichia coli [21]): 8 µg/mL (≈ 13 µM)
